Results from ChEMBL document CHEMBL1130343, “Folate-based inhibitors of thymidylate synthase: synthesis and antitumor activity of gamma-linked sterically hindered dipeptide analogues of 2-desamino-2-methyl-N10-propargyl-5,8-dideazafolic acid (ICI 198583)” (J Med Chem, 1997).

Experiments:
[1] = molecular target: Thymidylate synthase (Mus musculus, UniProt P07607); assay: Inhibition of Thymidylate Synthase(TS) from mouse L1210 cells; type: cell-based; conditions: read-out: Ki app
[2] = species: Mus musculus; assay: Compound was tested for inhibition of L1210:R D1694 cell growth in mouse.; type: functional, organism-based; conditions: L1210 (RD1694)
[3] = species: Mus musculus; assay: Compound was tested for inhibition of L1210 cell growth in mouse.; type: functional, organism-based
[4] = species: Mus musculus; assay: Compound was tested for inhibition of L1210:1565 cell growth in mouse.; type: functional, organism-based
Summary of the method: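 Growth inhibition measured in L1210:1565, a mouse L1210 mutant line with an impaired reduced folate/MTX transport carrier. The line was selected for resistance to CI-920, an RFC-transported agent, and is cross-resistant to MTX. Result expressed as IC50.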

[5] = tested on: WIL2; assay: Compound was tested for inhibition of human W1L2 cell growth.; type: functional, cell-based

Thymidylate synthase, sequence (P07607 whole entry): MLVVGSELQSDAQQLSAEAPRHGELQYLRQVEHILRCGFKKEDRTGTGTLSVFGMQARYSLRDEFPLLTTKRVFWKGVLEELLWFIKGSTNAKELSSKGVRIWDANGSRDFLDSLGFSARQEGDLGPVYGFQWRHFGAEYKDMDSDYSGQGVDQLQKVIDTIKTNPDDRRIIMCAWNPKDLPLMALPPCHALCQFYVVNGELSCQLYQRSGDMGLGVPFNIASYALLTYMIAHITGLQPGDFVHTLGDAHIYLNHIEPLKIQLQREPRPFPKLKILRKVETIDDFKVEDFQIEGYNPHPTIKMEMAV

Ki [1]: 42 nM
SMILES: C#CCN(Cc1ccc2nc(C)nc(O)c2c1)c1ccc(C(=O)N[C@@H](CCC(=O)NC(C)(C)C(=O)O)C(=O)O)cc1
IC50 [2]: 7.1 µM
IC50 [3]: 2500 nM
IC50 [4]: 70 µM
IC50 [5]: 310 nM
